TAAR1 agonist = agonists of human TAAR1; Q96RJ0; CHO RD-HGA16 TAAR1, Fluo-8 calcium fluorescence; vehicle wells 0%, saturating PEA agonist 100%; activation, % at 3 µM; actives 0.99% (n = 360,000); AID 624467;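 active = activation above the mean activation of all test compounds in the run plus 3 SD, cut at about 38% in these data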
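test system = CHO RD-HGA16 cells carrying human TAAR1 plus Gα16 | schedule = 17-24 h seeding, 75 min 37 °C dye, 30 min RT | compound dosing = 3 µM single concentration | control set = DMSO and PEA EC100 | replicates = n 1 | signal = Fluo-8 fluorescence, 5 s baseline then 140 s kinetic read | measure = percent activation vs PEA EC100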
TAAR1 antagonist = antagonists of human TAAR1. AID 624466. CHO RD-HGA16 TAAR1, Fluo-8 calcium fluorescence, antagonist. inhibition, % at 3 µM. actives 1.5% (n = 360,000). Q96RJ0;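 active = inhibition above a per-plate cutoff, the mean inhibition of test compounds on that plate plus 3 SD, cut at about 49% in these data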;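 also: 0% = DMSO plus EC80 beta-PEA response and 100% = DMSO alone without agonist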
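Material: RD-HGA16 CHO cells with stable hTAAR1 and Gα16; Dosing: single nominal final test compound concentration of 3 µM; Schedule: seeding 17-24 h prior, 75-min 37 °C, 30-min RT dye loading; Detection: kinetic Fluo-8 calcium fluorescence measurement; Measure: % inhibition from peak post-agonist over basal fluorescence ratio; Benchmarks: vehicle and agonist controls.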
DAGLB inhibitor = blocks human DAGLB lipase activity | actives 0.059% (n = 340,000) | HEK293T DAGLB membrane lysate, EnzChek fluorogenic substrate | AID 504411 | inhibition, % at 5.17 µM; in the data active = inhibition above about 34%;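 also: 0% = enzyme with vehicle and 100% = wells lacking enzyme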
Target sequence (Q8NCG7 whole entry, looked up): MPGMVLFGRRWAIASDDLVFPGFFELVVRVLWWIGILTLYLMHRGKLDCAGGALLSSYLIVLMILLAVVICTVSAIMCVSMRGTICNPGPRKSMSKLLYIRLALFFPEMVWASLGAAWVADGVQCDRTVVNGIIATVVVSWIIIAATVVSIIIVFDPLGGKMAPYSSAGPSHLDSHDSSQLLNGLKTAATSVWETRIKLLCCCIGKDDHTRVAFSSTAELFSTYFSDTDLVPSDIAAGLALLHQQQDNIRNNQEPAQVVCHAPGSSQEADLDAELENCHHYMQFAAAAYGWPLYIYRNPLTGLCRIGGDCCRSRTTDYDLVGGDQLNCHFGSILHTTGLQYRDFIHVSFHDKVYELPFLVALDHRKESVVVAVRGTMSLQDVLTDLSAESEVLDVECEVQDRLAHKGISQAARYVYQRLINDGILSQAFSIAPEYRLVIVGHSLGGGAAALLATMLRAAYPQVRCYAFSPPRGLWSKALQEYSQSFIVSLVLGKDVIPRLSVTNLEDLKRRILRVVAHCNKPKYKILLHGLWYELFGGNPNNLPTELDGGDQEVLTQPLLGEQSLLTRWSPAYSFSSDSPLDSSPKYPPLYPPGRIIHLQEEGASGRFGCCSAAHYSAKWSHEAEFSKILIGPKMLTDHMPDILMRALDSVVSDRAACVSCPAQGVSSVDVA
GPR7 antag = human neuropeptides B/W receptor 1 antagonism; P48145; GPR7-expressing cells, fluorescence antagonist assay; inhibition, % at 4.4 µM; actives 1.1% (n = 290,000); AID 1861; in the data active = inhibition above about 16%, passing the limit was not always enough;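 also: cells stimulated with the agonist NPW; 0% = agonist with vehicle and 100% = vehicle without agonist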
MPTP inh = blocks calcium-induced mitochondrial swelling. actives 1.4% (n = 360,000). AID 602449. inhibition, % at 10 µM. isolated mouse mitochondria, Ca2+ swelling absorbance, 30 min;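 active = inhibition of 50% or more, scaled per plate between neutral and stimulator controls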;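 also: 0% = DMSO wells given calcium and 100% = 1 mM EGTA wells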
TAAR1 nonsel count = counter-screen for TAAR1 antagonists: nonselective antagonists; shares compounds with TAAR1 antagonist; counterscreen cell line, calcium fluorescence, antagonist mode; inhibition, % at 3 µM; actives 77% (n = 2,400); in the data active = inhibition above about 22%;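 also: CHO-Ga16 host cells stimulated with ATP at an EC80 level; 0% = agonist EC80 plus vehicle and 100% = vehicle without agonist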
TAAR1 ant conf = human TAAR1 antagonism, confirmed; shares compounds with TAAR1 antagonist; TAAR1-expressing cells, fluorescence antagonist read-out; inhibition, % at 3 µM; actives 40% (n = 2,400); in the data active = inhibition above about 49%;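 also: CHO-Ga16 host cells challenged with agonist PEA near its EC80; 0% = agonist at EC80 plus vehicle and 100% = vehicle with no agonist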
Ga16 nonsel ag = nonselective Ga16 agonism, counter-screen | AID 651953 | shares compounds with TAAR1 antagonist | actives 18% (n = 2,400) | activation, % at 3 µM | Ga16-expressing cells, calcium fluorescence, agonist counterscreen; in the data active = activation above about 12%;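 also: 0% = vehicle wells and 100% = saturating stimulus response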
TAAR1 ag count = counter-screen for human TAAR1 antagonists: TAAR1 agonists; shares compounds with TAAR1 antagonist; actives 2% (n = 2,400); activation, % at 3 µM; hTAAR1 cell line, fluorescence activation, agonist mode; AID 651955; in the data active = activation above about 37%;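 also: CHO cells stably expressing TAAR1 with calcium dye readout; 0% = DMSO vehicle and 100% = full agonist response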
Numbers without * were called inactive; . = no result shown. This is a sample that favours compounds with a hit; in the whole collection about 4% have one here.

SMILES	TAAR1 agonist	TAAR1 antagonist	DAGLB inhibitor	GPR7 antag	MPTP inh	TAAR1 nonsel count	TAAR1 ant conf	Ga16 nonsel ag	TAAR1 ag count
Cn1c(C(=O)N2CCN(c3ccc(Cl)cc3)CC2)cc2c(=O)[nH]c3ccccc3c21	18	11	5	-3	1	.	.	.	.
CCCCCCn1cc(CN2CC(N3CCCCC3)CS2(=O)=O)nn1 (centres undefined)	7	-29	.	.	-1	.	.	.	.
CCOc1ccc(-c2cc(C(=O)N3CCN(c4ccccn4)CC3)c3ccccc3n2)cc1	11	31	3	-12	-1	.	.	.	.
Cc1cccc2nc(-c3ccccc3)c(-c3ccc(CN4CCC(c5nc6ccccc6[nH]5)CC4)cc3)nc12	10	15	.	.	.	.	.	.	.
CCc1nc2ccc(C(=O)NCCc3c[nH]c4ccccc34)cn2c1N(C=O)CCC(C)C	23	40	.	.	-1	.	.	.	.
CC(C)Oc1cccc(C(=O)C2CCCN(C(=O)c3cncs3)C2)c1 (centres undefined)	0	-3	2	2	1	.	.	.	.
COc1ccc(NS(=O)(=O)c2cccc(C(=O)N3CCN(C/C=C/c4ccccc4)CC3)c2)cc1	9	8	1	.	1	.	.	.	.
CSc1ccccc1C(=O)NCc1ccc(C)cc1	-2	104*	-2	-3	0	8	11	0	3
Cc1ccc2nc(N(CCCN(C)C)C(=O)CN3C(=O)c4ccccc4C3=O)sc2c1	14	-6	0	0	0	.	.	.	.
COC(=O)c1c(-c2ccc(F)cc2)csc1NC(=O)c1ccco1	0	58*	-22	-14	-1	4	25	2	6
CN(C)S(=O)(=O)c1cc(NC(=O)CNCCN2CCOCC2)ccc1Cl	0	105*	2	-9	1	8	-3	3	5
O=[N+]([O-])c1cccc(-c2ccc(/C=N/Nc3nc(N4CCCCC4)nc(N4CCCCC4)n3)o2)c1	6	52*	-2	5	3	19	35	4	6
Cc1ccc(C(C(=O)NC2CCCC2)N(Cc2ccc3c(c2)OCO3)C(=O)Cc2cccs2)cc1 (centres undefined)	10	66*	-7	-11	3	26*	56*	9	12
Nc1sccc1C(=O)N1CCN(c2ccccc2)CC1	1	3	.	.	-3	.	.	.	.
O=C(CSc1c(Cl)cccc1Cl)N1CCC(c2nc3ccccc3s2)CC1	18	59*	-9	-5	8	44*	50*	12*	11
CC1CCc2cc(F)ccc2N1C(=O)CSc1nnc2c(n1)[nH]c1ccccc12 (centres undefined)	13	56*	0	-4	10	34*	58*	7	9
OCC(CCc1c[nH]c2ccccc12)c1c[nH]c2ccccc12 (centres undefined)	25	53*	.	.	.	24*	29	7	11
Cc1ccc2sc(N(CCCN(C)C)C(=O)c3ccc(S(=O)(=O)N(C)C)cc3)nc2c1C	10	5	-2	2	-2	.	.	.	.
C=CCOC(=O)CCC(=O)Nc1cccc2ccccc12	3	-21	1	6	0	.	.	.	.
CC(=O)NCCCNC(=S)NCCCN(Cc1ccc(Cl)cc1)c1ccc(Br)cn1	10	35	.	.	0	.	.	.	.
CC(C)C(=O)NC(=S)Nc1ccccc1N1CCN(C(=O)c2ccccc2)CC1	18	78*	1	-11	0	38*	60*	14*	17
Cc1ccc(-c2cc(C(=O)Nc3ccncc3)c3ccccc3n2)cc1	2	6	-1	.	0	.	.	.	.
CCCCN(C)C(=O)C(Cc1ccccc1)NS(=O)(=O)c1ccc2c(c1)c(=O)n(C)c(=O)n2C (centres undefined)	22	67*	1	1	0	31*	46	11	13
Cc1ccccc1C(=O)N1CCN(c2ccc(NC(=O)c3ccco3)cc2Cl)CC1	20	52*	0	2	27	23*	37	9	7
CC(Cc1ccccc1)NC(=O)C1CCCNC1=O (centres undefined)	11	-1	-3	-3	-2	.	.	.	.
SMILES	TAAR1 agonist	TAAR1 antagonist	DAGLB inhibitor	GPR7 antag	MPTP inh	TAAR1 nonsel count	TAAR1 ant conf	Ga16 nonsel ag	TAAR1 ag count
O=[N+]([O-])c1ccc(-c2c(-c3ccccc3)ncc3cc(F)ccc23)cc1	0	82*	-8	.	1	19	55*	1	3
COc1ccc(-c2cc(NC(C)=O)c3ncc(-c4ccccc4)n3c2)c(OC)c1	3	68*	.	.	-1	26*	32	8	5
CN(C)c1ccc(C(C(=O)NCC2CCCO2)N(Cc2ccccc2)C(=O)c2snc(C(N)=O)c2N)cc1 (centres undefined)	22	65*	1	-7	-3	33*	57*	13*	16
CC(C)(C)N1C(=O)c2ccccc2NC(=O)C1C(=O)NCCc1ccccc1F (centres undefined)	2	-18	.	.	0	.	.	.	.
CCn1c(=NC(=O)c2cccc(N3C(=O)CCC3=O)c2)sc2c(C)ccc(OC)c21	12	60*	-2	-13	3	30*	47	6	6
COc1ccccc1NS(=O)(=O)c1cc([N+](=O)[O-])ccc1N/N=C/c1c(C)[nH]c2ccccc12	33	58*	16	7	0	47*	46	16*	9
O=C(NCCN1C(=O)S/C(=C\c2ccccc2)C1=O)c1cc(S(=O)(=O)N2CCOCC2)c(Cl)cc1Cl	25	78*	-4	-4	5	50*	70*	19*	18
OC(c1cc(F)cc(Cl)c1)c1ncc(-c2ccccc2Cl)[nH]1 (centres undefined)	4	-2	.	.	19	.	.	.	.
COc1ccc(N(Cc2cc3ccccc3[nH]c2=O)S(=O)(=O)c2ccccc2)cc1	3	33	0	0	2	.	.	.	.
c1ccc2c(Nc3nc(N4CCOCC4)c4ccccc4n3)cccc2c1	10	9	-1	17	2	.	.	.	.
Cc1ccc(S(=O)(=O)N2CCOCC2)cc1NC(=O)CN1CCN(C)CC1	13	6	-1	.	-1	.	.	.	.
CC1(C)c2[nH]c3ccccc3c2C[C@@H]2C(=O)N(c3ccc(F)cc3F)C(=O)N21	30	61*	3	.	35	40*	52*	17*	25
Cc1ccc(C(=O)OCC(=O)N2CCC(C)CC2)cc1S(=O)(=O)N1CCOCC1	0	19	2	.	-1	.	.	.	.
CCN(c1ccccc1)S(=O)(=O)c1c[nH]c2ccc([N+](=O)[O-])cc12	5	18	-4	-3	29	.	.	.	.
